In test [1] the test system is A549. Description: Cytotoxicity against human A549 cells assessed as growth inhibition at 20 uM after 48 hrs by MTT assay. The format is functional. The following applies: for inhibition of growth at 20 µM: A549, 48 h, read-out: GI. The procedure, abridged:
(§1)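 Single-concentration screen at 20 µM. Cell growth inhibition read by standard MTT assay after 48 h treatment and expressed as inhibition ratio.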
For orientation: Formazan colour is commonly taken as a measure of viable cells.

Test [2] relates to HeLa. The experiment in a line: Cytotoxicity against human HeLa cells assessed as growth inhibition at 20 uM after 48 hrs by MTT assay. The format is functional. The note with it: for inhibition of growth at 20 µM: read-out: GI. The gist of the method:
as §1

Test [3] has as its system MDA-MB-231. The experiment in a line: Cytotoxicity against human MDA-MB-231 cells assessed as growth inhibition at 20 uM after 48 hrs by MTT assay. The format is functional. The following applies: for inhibition of growth at 20 µM: MDA-MB-231, 48 h, read-out: GI. The procedure, abridged:
as §1

The target in test [4] is Induced myeloid leukemia cell differentiation protein Mcl-1 (Homo sapiens) (UniProt Q07820). Description: Inhibition of mouse/human MCL1 expressed in Escherichia coli BL21 at 1 uM to 50 uM using FAM-labeled Bid-BH3 as tracer by fluorescence polarization assay. (Polarisation of emitted light reports the rotation of a fluorescent probe.)
Another test deals with HEK-293T. The experiment in a line: Cytotoxicity against human HEK293T cells assessed as growth inhibition after 48 hrs by MTT assay. The format is cell-based. The procedure, abridged: (§2)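 Dose-response MTT assay, 48 h exposure. Compounds run at multiple concentrations; IC50 taken as the concentration giving 50% growth inhibition. HEK-293T (human embryonic kidney cells transformed with adenovirus 5 DNA and SV40 large T-antigen) served as the normal-cell model.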

Test [5] concerns HeLa. The experiment in a line: Cytotoxicity against human HeLa cells assessed as growth inhibition after 48 hrs by MTT assay. The format is functional, cell-based. The procedure, abridged:
as §2

Test [6] relates to A549. Description: Cytotoxicity against human A549 cells assessed as growth inhibition after 48 hrs by MTT assay. The format is functional, cell-based. The following applies: A549, 48 h. The procedure, abridged: as §2
In test [7] the test system is MDA-MB-231. The experiment in a line: Cytotoxicity against human MDA-MB-231 cells assessed as growth inhibition after 48 hrs by MTT assay. Format: functional, cell-based. The note with it: MDA-MB-231, 48 h. The procedure, abridged: as §2

What is called IC50 is the concentration that gives 50% inhibition.

Activity calls are given as the source filed them. The rule behind the calls is not given here. Some results are limits rather than exact numbers.

For `O=C(Cn1cnc2sc3c(c2c1=O)CCCCC3)N/N=C/c1cccc(O)c1`, the “growth inhibition (GI)” value in the test with A549 [1], in the test on HeLa [2] and in the test on MDA-MB-231 [3] was “inactive” throughout. Besides, the inhibition result in test [4] was “inactive”.

`O=C(Cn1cnc2sc3c(c2c1=O)CCC3)N/N=C/c1ccc(Cl)c([N+](=O)[O-])c1`: the “growth inhibition (GI)” value in the test on A549 [1] was “inactive”. Besides, the inhibition of growth at 20 µM was determined as 34% in the test on HeLa [2] and 41% with MDA-MB-231 [3]. Further, the inhibition result in test [4] is “inactive”.

Consider `O=C(Cn1cnc2sc3c(c2c1=O)CCCC3)N/N=C/c1ccccc1O`, for which the inhibition of growth at 20 µM came out at 18% with A549 [1], 34% in the test on HeLa [2] and 29% in the test with MDA-MB-231 [3]. The IC50 in the test with HEK-293T was above 50 µM; in the test with HeLa [5] it was 40 µM; with A549 [6], above 50 µM; in the test with MDA-MB-231 [7], 16 µM. Also, the inhibition entry in test [4] is “inactive”.

Regarding `O=C(Cn1cnc2sc3c(c2c1=O)CCCC3)N/N=C/c1ccc(Cl)c([N+](=O)[O-])c1`, the results for the inhibition of growth at 20 µM in the test on A549 [1], with HeLa [2] and with MDA-MB-231 [3] were 10%, 27% and 38%, respectively. For the same compound, in test [4], the inhibition entry was “inactive”.

Consider `O=C(Cn1cnc2scc(-c3ccc4ccccc4c3)c2c1=O)N/N=C/c1ccc(Cl)c(F)c1`, for which the “growth inhibition (GI)” value in the test on A549 [1], in the test with HeLa [2] and with MDA-MB-231 [3] was “inactive” throughout. Also, the inhibition result in test [4] was “inactive”.

For the compound `O=C(Cn1cnc2scc(-c3ccc(Cl)cc3)c2c1=O)N/N=C/c1ccc(Cl)c(F)c1`, the “growth inhibition (GI)” value in the test with A549 [1], in the test with HeLa [2] and with MDA-MB-231 [3] was “inactive” in each case. In addition, in test [4], the inhibition result was “inactive”.

Take `O=C(Cn1cnc2scc(-c3ccc4ccccc4c3)c2c1=O)N/N=C/c1ccccc1O`: the inhibition of growth at 20 µM in the test with A549 [1] turned out to be 44%; in the test on HeLa [2] it was 22%; in the test on MDA-MB-231 [3], 36%. In addition, the inhibition entry in test [4] was “inactive”.

As to `N#Cc1ccc(/C=N/NC(=O)Cn2cnc3sc4c(c3c2=O)CCCC4)cc1`, the “growth inhibition (GI)” value in the test on A549 [1], in the test on HeLa [2] and with MDA-MB-231 [3] was “inactive” each time. Further, in test [4], the inhibition result was “inactive”.

For the compound `O=C(Cn1cnc2scc(-c3ccc(Cl)cc3)c2c1=O)N/N=C/c1ccccc1O`, the results for the inhibition of growth at 20 µM with A549 [1], with HeLa [2] and in the test on MDA-MB-231 [3] were 48%, 43% and 39%, respectively. For the same compound, the inhibition result in test [4] is “inactive”.

On to `O=C(Cn1cnc2sc3c(c2c1=O)CCC3)N/N=C/c1cccc(O)c1`, for which the “growth inhibition (GI)” value in the test on A549 [1], in the test on HeLa [2] and in the test with MDA-MB-231 [3] was “inactive” in each case. Further, the inhibition entry in test [4] is “inactive”.

Turning to `O=C(Cn1cnc2sc3c(c2c1=O)CCCCC3)N/N=C/c1ccc(Cl)c(F)c1`, the inhibition of growth at 20 µM in the test on A549 [1] amounted to 43%; in the test on HeLa [2] it was 50%; with MDA-MB-231 [3] it was 28%. In test [4], the inhibition result was “inactive”.

For `O=C(Cn1cnc2scc(-c3ccccc3)c2c1=O)N/N=C/c1ccc(Cl)c(F)c1`, the “growth inhibition (GI)” value with A549 [1], with HeLa [2] and in the test on MDA-MB-231 [3] was “inactive” throughout. Also, in test [4], the inhibition result was “inactive”.

Turning to `N#Cc1ccc(/C=N/NC(=O)Cn2cnc3scc(-c4ccc(Cl)cc4)c3c2=O)cc1`, the “growth inhibition (GI)” value with A549 [1], in the test with HeLa [2] and in the test on MDA-MB-231 [3] was “inactive” throughout. In addition, the inhibition entry in test [4] was “inactive”.

With `O=C(Cn1cnc2scc(-c3ccc4ccccc4c3)c2c1=O)N/N=C/c1cccc([N+](=O)[O-])c1`, the “growth inhibition (GI)” value with A549 [1], in the test on HeLa [2] and in the test on MDA-MB-231 [3] was “inactive” throughout. Further, the inhibition entry in test [4] was “inactive”.

Take `O=C(Cn1cnc2scc(-c3ccc(Cl)cc3)c2c1=O)N/N=C/c1ccc(O)c(O)c1`: the “growth inhibition (GI)” value in the test with A549 [1], with HeLa [2] and in the test with MDA-MB-231 [3] was “inactive” each time. For the same compound, in test [4], the inhibition result is “inactive”.

As for `N#Cc1ccc(/C=N/NC(=O)Cn2cnc3scc(-c4ccc5ccccc5c4)c3c2=O)cc1`, the “growth inhibition (GI)” value in the test with A549 [1], in the test with HeLa [2] and with MDA-MB-231 [3] was “inactive” throughout. The inhibition entry in test [4] is “inactive”.

As for `O=C(Cn1cnc2sc3c(c2c1=O)CCCC3)N/N=C/c1ccc(C(F)(F)F)cc1`, the inhibition of growth at 20 µM stood at 23% with A549 [1], 34% in the test on HeLa [2] and 30% with MDA-MB-231 [3]. Besides, the inhibition entry in test [4] is “inactive”.

Consider `O=C(Cn1cnc2sc3c(c2c1=O)CCCC3)N/N=C/c1ccc(Cl)c(F)c1`, for which the results for the inhibition of growth at 20 µM with A549 [1], in the test with HeLa [2] and in the test with MDA-MB-231 [3] were 26%, 41% and 39%, respectively. Moreover, the inhibition result in test [4] was “inactive”.

For the compound `N#Cc1ccc(/C=N/NC(=O)Cn2cnc3sc4c(c3c2=O)CCC4)cc1`, the “growth inhibition (GI)” value in the test on A549 [1], in the test with HeLa [2] and in the test with MDA-MB-231 [3] was “inactive” in each case. The inhibition entry in test [4] is “inactive”.

For the compound `Cc1cc(-c2csc3ncn(CC(=O)N/N=C/c4ccccc4O)c(=O)c23)ccc1Cl`, the inhibition of growth at 20 µM with A549 [1] is 35%; in the test on HeLa [2] it was 33%; in the test on MDA-MB-231 [3], 37%. Also, the inhibition result in test [4] was “inactive”.

For the compound `O=C(Cn1cnc2sc3c(c2c1=O)CCC3)N/N=C/c1ccc(O)cc1`, the values for the inhibition of growth at 20 µM in the test with A549 [1], in the test with HeLa [2] and in the test on MDA-MB-231 [3] were 27%, 29% and 25%, respectively. For the same compound, in test [4], the inhibition result is “inactive”.

With `N#Cc1ccc(/C=N/NC(=O)Cn2cnc3sc4c(c3c2=O)CCCCC4)cc1`, the figures for the inhibition of growth at 20 µM with A549 [1], in the test with HeLa [2] and in the test on MDA-MB-231 [3] were 10%, 11% and 14%, respectively. In addition, the inhibition entry in test [4] was “inactive”.

Consider `Cc1csc2ncn(CC(=O)N/N=C/c3ccc(Cl)c(F)c3)c(=O)c12`, for which the “growth inhibition (GI)” value in the test on A549 [1], with HeLa [2] and in the test on MDA-MB-231 [3] was “inactive” in each case. In addition, the inhibition result in test [4] is “inactive”.

For `N#Cc1ccc(/C=N/NC(=O)Cn2cnc3scc(-c4ccccc4)c3c2=O)cc1`, the “growth inhibition (GI)” value in the test on A549 [1], in the test with HeLa [2] and with MDA-MB-231 [3] was “inactive” each time. In addition, the inhibition result in test [4] was “inactive”.

Take `O=C(Cn1cnc2scc(-c3ccc(Cl)cc3)c2c1=O)N/N=C/c1cccc([N+](=O)[O-])c1`: the “growth inhibition (GI)” value in the test with A549 [1], in the test on HeLa [2] and in the test on MDA-MB-231 [3] was “inactive” each time. The inhibition entry in test [4] is “inactive”.

As to `O=C(Cn1cnc2sc3c(c2c1=O)CCC3)N/N=C/c1ccccc1O`, the inhibition of growth at 20 µM came to 22% with A549 [1], 23% in the test with HeLa [2] and 36% in the test with MDA-MB-231 [3]. Moreover, in test [4], the inhibition entry is “inactive”.

For the compound `O=C(Cn1cnc2sc3c(c2c1=O)CCCCC3)N/N=C/c1ccc(O)cc1`, the “growth inhibition (GI)” value in the test with A549 [1], with HeLa [2] and with MDA-MB-231 [3] was “inactive” each time. Moreover, in test [4], the inhibition result was “inactive”.

In the case of `Cc1csc2ncn(CC(=O)N/N=C/c3ccc(Cl)c([N+](=O)[O-])c3)c(=O)c12`, the inhibition of growth at 20 µM in the test on A549 [1] stood at 13%; with HeLa [2] it was 18%; in the test on MDA-MB-231 [3], 13%. Besides, the inhibition result in test [4] was “inactive”.

Regarding `O=C(Cn1cnc2scc(-c3ccccc3)c2c1=O)N/N=C/c1ccccc1O`, the figures for the inhibition of growth at 20 µM in the test on A549 [1], with HeLa [2] and in the test with MDA-MB-231 [3] were 26%, 31% and 30%, respectively. Further, the inhibition result in test [4] is “inactive”.

As for `O=C(Cn1cnc2sc3c(c2c1=O)CCCCC3)N/N=C/c1ccccc1O`, the figures for the inhibition of growth at 20 µM in the test on A549 [1], in the test with HeLa [2] and in the test on MDA-MB-231 [3] were 29%, 36% and 40%, respectively. Moreover, the inhibition entry in test [4] is “inactive”.

For `Cc1csc2ncn(CC(=O)N/N=C/c3ccc(C#N)cc3)c(=O)c12`, the “growth inhibition (GI)” value with A549 [1], with HeLa [2] and in the test on MDA-MB-231 [3] was “inactive” in each case. Besides, the inhibition entry in test [4] is “inactive”.

As to `O=C(Cn1cnc2sc3c(c2c1=O)CCC3)N/N=C/c1ccc(Cl)c(F)c1`, the inhibition of growth at 20 µM was 47% in the test with A549 [1], 54% with HeLa [2] and 29% in the test with MDA-MB-231 [3]. For the same compound, the inhibition entry in test [4] is “inactive”.

Source of the values: ChEMBL document CHEMBL1909506, “Synthesis and anti-tumor activities of N'-benzylidene-2-(4-oxothieno[2,3-d]pyrimidin-3(4H)-yl)acetohydrazone derivatives” (Bioorg Med Chem Lett, 2011).
